High-throughput results as filed in PubChem.
This is a sample that favours compounds with a hit; in the whole collection about 1% have one here.
Arr AP2 block: inhibitors of human beta-arrestin and AP2 interaction. FITC-arrestin peptide / GST-AP2 beads, flow cytometry; AP2 beta2 appendage carries R879A mutation. inhibition, % at 10 µM. actives 0.31% (n = 340,000);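 active = inhibition above a set limit, near 3 SD of compounds lacking own fluorescence, cut at about 54% in these data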
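Material – AP2 appendage R879A on GSH beads · Buffer or medium – PBS with 0.05% Tween 20 and 0.1% BSA · Probe or stimulus – fluorescein-tagged arrestin peptide at 50 nM final · Incubation – compound with beads 12 min RT, then probe 1 h RT · Detection – high-throughput flow cytometry of beads, ex 488, em 535 nm · Evaluation – percent response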
Hep lipid drop: hepatic lipid droplet formation modulation; AML12 mouse hepatocytes, oleate lipid droplets, BODIPY imaging; inhibition, % at 6.5 µM; actives 0.4% (n = 240,000); AID 1656;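 active = lipid droplet intensity inhibited by at least 50%, with more than 500 cells counted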
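Assay system: AML12 mouse liver cells | Compound dosing: One dose, 6.5 µM compound | Read-out basis: Droplet intensity reduction, % inhibition | Measured by: Fluorescence imaging, 20x objective, two fields per well | Schedule: Overnight treatment with compound plus oleate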
Fh CTSL1 inh: counter-screen for PFM18AAP inhibitors: inhibitors of F. hepatica cathepsin L1; recombinant F. hepatica cathepsin L1, Z-Leu-Arg-MCA fluorescence; inhibition, % at 5.96 µM; actives 0.49% (n = 300,000); AID 1906;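 active = inhibition above the mean of all tested compounds plus 3 SD, set per screening campaign, cut at about 17% in these data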
p-CIP stab down: lowers stability of the mouse p/CIP coactivator protein. actives 0.01% (n = 290,000). F442A p/CIP-EGFP cells, EGFP fluorescence, 16 h. Q05BA5. AID 1984. decrease of EGFP signal, % at 10 µM;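 active = EGFP signal decrease of at least 30% at 10 µM or well 3 SD below plate mean, unless failing retest; inactive = the rest, including hits failing retest or dose response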
Target sequence (Q05BA5 1-1403): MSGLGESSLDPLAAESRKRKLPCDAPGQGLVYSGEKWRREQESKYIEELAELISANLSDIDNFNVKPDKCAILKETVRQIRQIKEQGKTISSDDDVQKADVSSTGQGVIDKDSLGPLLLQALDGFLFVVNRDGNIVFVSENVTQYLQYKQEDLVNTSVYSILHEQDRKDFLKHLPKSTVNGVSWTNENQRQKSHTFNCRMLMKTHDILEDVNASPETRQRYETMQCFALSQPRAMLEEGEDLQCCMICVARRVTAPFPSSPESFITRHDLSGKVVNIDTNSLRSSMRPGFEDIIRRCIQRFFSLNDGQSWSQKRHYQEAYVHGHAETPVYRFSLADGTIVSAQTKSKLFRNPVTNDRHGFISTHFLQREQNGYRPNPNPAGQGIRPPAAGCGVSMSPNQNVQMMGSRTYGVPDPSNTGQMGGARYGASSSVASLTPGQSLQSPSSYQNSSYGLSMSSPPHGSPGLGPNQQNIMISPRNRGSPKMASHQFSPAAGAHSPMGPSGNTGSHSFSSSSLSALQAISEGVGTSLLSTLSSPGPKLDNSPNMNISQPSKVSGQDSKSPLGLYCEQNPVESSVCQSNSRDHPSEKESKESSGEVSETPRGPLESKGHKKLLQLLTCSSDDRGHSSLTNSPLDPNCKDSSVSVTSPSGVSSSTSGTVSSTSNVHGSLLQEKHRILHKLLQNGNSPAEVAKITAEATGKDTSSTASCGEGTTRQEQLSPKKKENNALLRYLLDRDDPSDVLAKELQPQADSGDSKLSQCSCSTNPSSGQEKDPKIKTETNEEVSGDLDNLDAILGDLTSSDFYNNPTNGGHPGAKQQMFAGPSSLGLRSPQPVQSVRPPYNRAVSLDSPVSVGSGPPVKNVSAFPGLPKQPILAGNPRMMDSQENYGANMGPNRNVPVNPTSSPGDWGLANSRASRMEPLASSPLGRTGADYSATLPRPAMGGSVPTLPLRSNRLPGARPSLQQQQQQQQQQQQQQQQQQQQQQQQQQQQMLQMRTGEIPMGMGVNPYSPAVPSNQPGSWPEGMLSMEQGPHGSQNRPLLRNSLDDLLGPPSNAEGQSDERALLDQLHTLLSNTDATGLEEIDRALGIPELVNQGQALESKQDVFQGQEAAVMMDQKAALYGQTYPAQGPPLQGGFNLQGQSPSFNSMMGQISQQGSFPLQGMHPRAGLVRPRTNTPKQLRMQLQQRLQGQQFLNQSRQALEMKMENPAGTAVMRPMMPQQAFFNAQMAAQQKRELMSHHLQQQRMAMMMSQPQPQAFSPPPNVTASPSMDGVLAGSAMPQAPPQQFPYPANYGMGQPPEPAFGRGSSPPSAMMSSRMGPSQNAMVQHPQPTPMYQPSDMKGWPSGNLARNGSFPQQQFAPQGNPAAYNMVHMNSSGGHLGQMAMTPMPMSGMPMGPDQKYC
Of the large screens only hits and unclear results are named; the others gave an inactive call; ! = not confirmed by another sample.

COc1ccc(N2C(=O)C(C)(C)C2c2c(O)ccc3ccccc23)cc1 (stereo not drawn)	Fh CTSL1 inh 17
Cc1ccc(-n2c(C)cc(/C=C3\NC(=O)NC3=O)c2C)c(C)c1	Fh CTSL1 inh 17
CN1CCN(c2ccc(-c3ccc4ccccc4n3)cc2)CC1	none (no result: Fh CTSL1 inh)
CC(C)(C)/C(O)=C(/C#N)c1nc2ccccc2[nH]1	none
CCn1c(COc2ccccc2)nnc1SCC(=O)Nc1cc(C)ccc1OC	none
Oc1c(Br)cc(Br)cc1CNc1cccc2cccnc12	Fh CTSL1 inh 29
CC(C)=CCC/C(C)=C/CC/C(C)=C/CC/C(C)=C/CC1=C(C)C(=O)c2ccccc2C1=O	none
CCOCCCNc1nc2c(C)cccn2c(=O)c1/C=C1\SC(=S)N(C(C)CC)C1=O (stereo not drawn)	Hep lipid drop 86
CCOc1ccc(OCC)c(NC(=O)CSc2nc3c(c(=O)n(C)c(=O)n3C)n2CC)c1	none (no result: Hep lipid drop)
N#Cc1ccccc1NC(=O)COC(=O)c1ccc(S(=O)(=O)N2CCCC2)cc1	none (no result: Hep lipid drop)
O=c1ccsn1Cc1ccccc1	Fh CTSL1 inh 24
O=C(CSc1nc2[nH]ncc2c(=O)n1-c1ccccc1)c1ccc2c(c1)OCCO2	none
C/C(CC(=O)Nc1ccc(Cl)c(C(F)(F)F)c1)=N\NC(N)=S	Fh CTSL1 inh 40
O=C(CCl)N1CCCC1c1ccc2c(c1)OCCO2 (stereo not drawn)	Fh CTSL1 inh 75
O=C(O)c1c2c(nc3ccc(S(=O)(=O)N4CCC(C(=O)NCc5ccccc5Cl)CC4)cc13)CCCC2	none
CC(Oc1ccc(Br)cc1)C(=O)N1CCN(c2ccccn2)CC1 (stereo not drawn)	none (no result: Fh CTSL1 inh)
O=C(CCS(=O)(=O)c1ccccc1)N(CCCN1CCOCC1)c1nc2ccccc2s1	Fh CTSL1 inh 47 (no result: Hep lipid drop, p-CIP stab down)
CCNc1nc(NC(C)C)nc(N(C#N)CC(=O)OC)n1	Fh CTSL1 inh 71
CC1CCCC(NC(=O)NC(=O)CCl)C1C (stereo not drawn)	Fh CTSL1 inh 24
Cc1ccc(Nc2nc(CSc3nnc(-c4cccnc4)n3-c3ccccc3C)cs2)cc1	Fh CTSL1 inh 47
COC(=O)CN(C#N)c1nc(SC)nc(N(C)C)n1	Fh CTSL1 inh 29
NCCCS(=O)(=O)O	Fh CTSL1 inh 19!
CC1(C)C(=O)N(c2ccccc2)C1c1ccccc1O (stereo not drawn)	none
O=C(NC1CCCC1)C(c1ccc(F)cc1)N(Cc1ccc(Cl)cc1)C(=O)CCl (stereo not drawn)	Fh CTSL1 inh 41
CC(C)Nc1nc(C#N)nc(NC(C)C)n1	Fh CTSL1 inh 57 (no result: Hep lipid drop)
CCOCCCNc1nc2c(C)cccn2c(=O)c1/C=C1\SC(=S)N(CC(C)C)C1=O	none (no result: Hep lipid drop)
C(=C\c1ccco1)/C1=NN(c2ccccc2)C(c2ccco2)C1 (stereo not drawn)	none
O=C(NCc1ccco1)/C(=C/C=C/c1ccccc1)NC(=O)c1ccco1	Fh CTSL1 inh 27
N#CCOc1nc(N2CCOCC2)nc(N2CCOCC2)n1	none
O=C(COC(=O)c1cc2ccccc2oc1=O)Nc1ccc(F)cc1F	Fh CTSL1 inh 31
O=C(c1ccc(F)cc1)N1CCCCC(Sc2nnc3ccccn23)C1=O (stereo not drawn)	none
Cc1ccc(C(=O)Nc2cccc(N(C)S(C)(=O)=O)c2)cc1S(=O)(=O)Nc1ccccc1	Fh CTSL1 inh 19 (no result: Hep lipid drop)
C/C(CC1CC(COCCC(C)C)OC1=O)=N\NC(N)=S (stereo not drawn)	Fh CTSL1 inh 21 (no result: Hep lipid drop)
Cc1oc2c(c1C(=O)NCc1cccnc1)C(=O)c1ccccc1C2=O	Fh CTSL1 inh 31 (no result: Arr AP2 block, p-CIP stab down)
CCCN(CCO)Cc1cccc(Br)c1	none
NC(=O)c1sc2nc3c(c(-c4ccco4)c2c1N)CCC3	none
N#Cc1c(N2CCCC(O)C2)nc(N)c2c(N)nc3c(c12)CC(=O)N3C12CC3CC(CC(C3)C1)C2 (stereo not drawn)	Fh CTSL1 inh 25 (no result: Hep lipid drop)
COc1ccc2c(C(=O)CCl)c[nH]c2c1	Fh CTSL1 inh 36
Cc1cc(C)c(S(=O)(=O)c2cccc(C(F)(F)F)c2)c(=O)[nH]1	none
Cc1cc(C)c2sc(N(CCN(C)C)C(=O)c3cc(Cl)sc3Cl)nc2c1	Fh CTSL1 inh 17
CCC(CC)C(=O)OCC(=O)C1(O)CCC2C3CCC4=CC(=O)CCC4(C)C3C(O)CC21C (stereo not drawn)	none (no result: Hep lipid drop, Fh CTSL1 inh, p-CIP stab down)
O=C(N/N=C/c1ccccc1Cl)c1ccc(F)cc1	none (no result: Hep lipid drop)
CC(NC(=O)C(=O)N1CCOCC1)C(c1cccs1)N1CCN(c2ccc(F)cc2)CC1 (stereo not drawn)	Fh CTSL1 inh 26
